Measurements as given in the EternaBench riboswitch data.

Test system: MS2 coat protein
Assay: apparent Kd, MS2 coat protein; higher = weaker binding; RNA-MaP array; FMN 200 µM where present
Method in brief: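 The titrant was SNAP-549-labelled MS2 coat protein, run from 0.7 or 1.5 nM in doubling steps to 3 µM. It was applied to designs transcribed by stalled E. coli RNA polymerase on Illumina sequencing-chip clusters, without ligand first and then with constant ligand, in 100 mM Tris-HCl pH 7.5, 80 mM KCl, 4 mM MgCl2, BSA, DTT, yeast tRNA and Tween-20. The apparent Kd is the median of filtered per-cluster binding-curve fits, with green signal normalised to red-channel RNA signal and control-cluster median Fmax.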

[1] = designed as: OFF switch for flavin mononucleotide, no ligand
[2] = ligand present: flavin mononucleotide, designed as: OFF switch for flavin mononucleotide
[3] = designed as: ON switch for flavin mononucleotide, no ligand
[4] = ligand present: flavin mononucleotide, designed as: ON switch for flavin mononucleotide

Row | Sequence | apparent Kd [1] | apparent Kd [2] | apparent Kd [3] | apparent Kd [4]
1 | UUUUGGUAAGGAUAUGCGUAGAUCUCGGAAACGAGAUCUACGCAGAAGGUACAUGAGGAUCACCCAUGUUGAUU | 24.2 nM | 83.3 nM |  | 
2 | GGAUAGGACAGAGGAUAUACGUGCUAGAGAUACUAGCAAAAUUUCCUCACAUGAGGAUCACCCAUGUAGAAGGCUCUCCUAUCG | 8.7 nM | 31.5 nM |  | 
3 | CUGUGACGGUGCGCAAGUGGACGGAGAAGGGACACAUGAGGAUCACCCAUGUGAGCCUGCUAUUGUCAGGAUAUCCGUUCGUAC | 8.69 nM | 13.8 nM |  | 
4 | ACAUGUUAUGUAGGAUAUUAUACACAUGAGGAUCACCCAUGUAACCGGAGGCUUUACUAUGAGUAUGAGAAGGGUAUGAACAUG | 138 nM | 145 nM |  | 
5 | UAUCUAUUUAUGGGAUUAGAAUAUGAGGAUAUCAUUUUUUUAUACAUGAGGAUCACCCAUGUUUCUGAGAAGGCAUAUUUAAUA |  |  | 16.9 nM | 5.72 nM
6 | AAUAUAAGAGCUGGACUCUAAAGAACAUGAGGAUCACCCAUGUAGGAUAUCAGCACGAUAAGUGCUGAGAAGGACAACCAGCUC | 14.1 nM | 14.6 nM |  | 
7 | GUGCCUUGGGAGAAGGCCCAAUGUAAAGCAUAGGGAGGAUAUUCAUAUAAUAAAUAAACAUGAGGAUCACCCAUGUGGCACAAA |  |  | 831 nM | 48.5 nM
8 | CAGCCCUGAGGAUAUCCAUCCUUGUACAUGAGGAUCACCCAUGUUUUCCUCUGGGCUUUUGGAGAAGGCAGGUAUC | 78.3 nM | 82.3 nM |  | 
9 | GAGUUGAACGAGAAGGCCACUACAUGAGGAUCACCCAUGUCGUAGAGUAUUGGAGGAUAUCGAUAGGCGUCUCAUGAGGACAUA | 25.1 nM | 13.4 nM |  | 
10 | GAAACCUAGUCAGGAUAUCGGGCAAUAAUUGCACGAGAAGGGACAUGAGGAUCACCCAUGUACACCUCUGGUGAGUCUCGCAGG | 24.4 nM | 73.6 nM |  | 
11 | UGAGCGACCACAGGAUAUACUCGGGAAGACCAAGUAGAAGGGUGGAAGAGCGUGCAGUGACAUGAGGAUCACCCAUGUGGUUGU |  |  | 143 nM | 97.3 nM
12 | CUAUUGGUAACAGGAUAUAUGAGUCCUACAUGAGGAUCACCCAUGUAGGUGAUCAAACAUGAUUAGUAGAAGGGUUACCAAUAG |  |  | 40.9 nM | 8.8 nM
13 | AGGAAACAUGAGGAUCACCCAUGUAAAUAUGGGCGAGGAUAUCGAAAGAAAAGAAAGAAACGAGAAGGCGCAAAAG |  |  | 324 nM | 77.7 nM
14 | UAUAUUUUUAUAGGAUAUGGAUAUGAUGCAUAUCCAGAAGGGUGAAUAUAAUAUUUUCUGUACAUGAGGAUCACCCAUGUUUAG |  |  | 116 nM | 46.9 nM
15 | CCCAGUUAGGAAGGAUAUUGUACAUGAGGAUCACCCAUGUAAUAAAUGAGGAUCACGGAUGUAUACAAGAAGGUCCGGAUAGGC | 70.4 nM | 140 nM |  | 
16 | UUAUACGUUGAGGAUAUGCGACUGUUUUAAGUUGUAGAAGGCGAUACAUGAGGAUCACCCAUGUUUAUGGGCAU | 240 nM | 327 nM |  | 
17 | UAUAUGUCAGGAUAUUAGUUGAGGUGGAAUUUAGCCUCAGCUGAGAAGGGACAUGAGGAUCACCCAUGUUCCUC | 22.1 nM | 241 nM |  | 
18 | UUGGCGCGAUCCUGGGUCUCACAUGAGGAUCACCCAUGUAGAGAGGAUAUGCAUAGGGCCCAUUGGCAGAAGGCUCUACAUGAG | 101 nM | 47.3 nM |  | 
19 | GCAGUGCCAGCGGUACUGCCUCUAGCAGAAGGGUGACGAGACAUGAGGAUCACCCAUGUAGAGACACAGGAUAUGCACCAGCUU |  |  | 142 nM | 8.26 nM
20 | UGGAGGUCAGGAUAUGCAUGGCGGGACUUGCGUCGUGGCGUGCAGAAGGGACAUGAGGAUCACCCAUGUGGAGC | 64.5 nM | 83.7 nM |  | 
21 | CGAUCGUUGCAGAAGGUUAAAUAAUUAUCUACAUGUUUUACAUGAGGAUCACCCAUGUUUAUGUUGAAGGAUAUGCAAGGGUCG | 8.02 nM | 8.09 nM |  | 
22 | GUGCGUGGCUAGGAUAUUGUGGAGUUUAGUCAGCGAGAAGGUGCCACAUGAGGAUCACCCAUGUGGUGUUGCUC | 19.8 nM | 21.7 nM |  | 
23 | CAUCCACAUGAGGAUCACCCAUGUCAGGAUAUCUAUCAUAGCAUCGAAAGAUGCGGGUAGAGAAGGGACAAACC | 12.9 nM | 20.2 nM |  | 
24 | GUACGGAAGGAGAAGGGCUAGGAGGUCCAGCUUAUGUGUGUUGCAACAUGAGGAUCACCCAUGUAGCAGGAUAUCCUUUGUACA | 45.7 nM | 265 nM |  | 

Row | Sequence | apparent Kd [1] | apparent Kd [2] | apparent Kd [3] | apparent Kd [4]
25 | CUGAGCAAUCAAGGAUAUCACGUCGAUUAGACGUGAGAAGGUGAUCAUUACAUGAGGAUCACCCAUGUAUUACAUGGAGCUCAG |  |  | 1370 nM | 365 nM
26 | CAGCCCUGAGGAUAUCUCAUCUCGCACAUGAGGAUCACCCAUGUUCUUCUCUGGGUUUCGAGAGAAGGCAGGCCUC | 586 nM | 434 nM |  | 
27 | GUCAGCUCGUGAGGAUAUACAUGUGCUGGAGACAGCACUAUUAAGAUCACAUGAGGAUCACCCAUGUAGAAGGCACGAGCUGAU | 50.4 nM | 620 nM |  | 
28 | ACUUCCCAGGAGAAGGGACAAGGCGGAGCCCGUACAUGAGGAUCACCCAUGUCAGGAUAUCCAUGCCGGAAGCUAACCCAGUUA | 6.42 nM | 10.1 nM |  | 
29 | GGUGGACAUGAGGAUCACCCAUGUGAGGAUAUCGGCCGGUUCGCGGUGGCUGGCGUCUCGAGAAGGCACAUAGU | 99.1 nM | 139 nM |  | 
30 | AGAUCACAUGAGGAUCACCCAUGUGAGGAUAUGAUACUAUGUACUUCGGUACAUAGUAUCAGAAGGCAUAUGAA | 27.7 nM | 33.4 nM |  | 
31 | GAUACACAUGAGGAUCACCCAUGUGAGGAUAUGCGUACGUUGUCCGUAGGCGACGUGCGCAGAAGGCGCGUGAG | 52.6 nM | 84 nM |  | 
32 | AGAUGACAAUGUCAUCUUCGUCGGACAUGAGGAUCACCCAUGUAGGAUAUGCUACUCAAAGAGUAGCAGAAGGACAUGUGUCUU | 19.7 nM | 41.1 nM |  | 
33 | CGGCCGGGUCGAGGAUAUAAGUCUAGGACAUGAGGAUCACCCAUGUAUGUCUUAGAAGGCGACCCGGCCAGCCUGUUACAGGCA |  |  | 31.7 nM | 7.21 nM
34 | AUUAUUUACAUAGGAUAUUGUUACAUGAGGAUCACCCAUGUUUUCAUGGUAUUAAUAUAUUAUUUCAAGAAGGAUGUAGUUACA |  |  | 37.4 nM | 20.9 nM
35 | AACAGUACAGGAUAUACAUGAGGAUCACCCAUGUGAGAAUUAAGUGGCGUACCACAUAGUAGAAGGGUACUGGA | 71 nM | 156 nM |  | 
36 | UCCAGACAUGAGGAUCACCCAUGUGAGGAUAUGAUGCGAUCGUCGAAAGACGAUAGCAUCAGAAGGCACGUAUG | 33.7 nM | 48.3 nM |  | 
37 | CCGGGUUAUGUUAGGAUAUGUAGGCCGCAACCGGAACAGAAGGGACAUGAGGAUCACCCAUGUGAUAUUCCCGG | 23.3 nM | 30.8 nM |  | 
38 | UUUUCUCGUGAGAAGGACAUGAGGAUCACCCAUGUAGGAUAUCGUGGGAGACAGGAAUUGAAUCUUCGGAUUCAAUUCCUGUCU |  |  | 104 nM | 8.82 nM
39 | AUAAAACAUGAGGAUCACCCAUGUAGAAACAUGGGAGGAUAUACAAAGACGAAAGUCAAAGUAGAAGGCCUAAAAG |  |  | 462 nM | 311 nM
40 | CGCGAACAGGUUAACAUGAGGAUCACCCAUGUGGACUCAUGGUAGGAUAUCGGGAAGGAGGAAACCGAGAAGGGCUGGUGAGCC |  |  | 634 nM | 443 nM
41 | GUAUUUAGAUAAGGAUAUAAGUCUAGGACAUGAGGAUCACCCAUGUGUGUCUUAGAAGGUAUUUGGGUAAUACUGUUACAGUAA |  |  | 150 nM | 99.5 nM
42 | CAGCGAAAGCUGAAUCUGUAGAGAGAGGAUAUACGUCAUAAGGUGCAAACAUGAGGAUCACCCAUGUAGAAGGCUCUCUACAGU | 55.8 nM | 460 nM |  | 
43 | CUCGGACAUGAGGAUCACCCAUGUGAGGAUAUGAUGCGAUCGUCGAAAGACGAUAGCAUCAGAAGGUACAAAUG | 52 nM | 42.9 nM |  | 
44 | CUUUUGUGAGGAUAUUAGUAGUUUAUAAUUGGUGUUAUUACUGAGAAGGCACAUGAGGAUCACCCAUGUACAAC | 47.9 nM | 181 nM |  | 
45 | CUACCGCGUGUGAGGAUAUUAUCACGUUACGGCGCUAAGAAGGUACAUGAGGAUCACCCAUGUCUCAACGGGUG | 447 nM | 546 nM |  | 
46 | UACAUUACUGAGAAGGGAUAUAUAUAAUUUUAGUCAGGAUAUCGAUACAGUGCAGCAUGAGGACAUGAGGAUCACCCAUGUAUU |  |  | 20.5 nM | 17 nM
47 | GCGUAAUAGGUGUAGCUAGUCAUUCAAGAAGGGUGGAGAACAUGAGGAUCACCCAUGUAGUUUAUACAGGAUAUUGAUAUACGC |  |  | 552 nM | 138 nM
48 | GUUGCACAAGUUAACAUGAGGAUCACCCAUGUCAAAAGACAUGAGGAUAUGGAUGUGAAGAUAAUCCAGAAGGCAUAAUGCUAA |  |  | 596 nM | 129 nM
